Assay results of several laboratories.
Target: 1-phosphatidylinositol 3-phosphate 5-kinase (PIKFYVE, Homo sapiens, UniProt Q9Y2I7)

| SMILES | read-out | technique | tested at | remaining binding [%] |
| --- | --- | --- | --- | --- |
| COc1cc(-c2cn(C3CCc4c(F)cccc4N(CC(F)(F)F)C3=O)nn2)ccc1-n1cnc(C)c1 (stereo not drawn) | cell-free assay | competition with immobilised ligand | 1 µM | 100 |
| O=C(Nc1c[nH]nc1C(=O)NC1CCNCC1)c1cc(F)cc(F)c1 | binding | competition with immobilised ligand | 1 µM | 86 |
| CSc1cccnc1N1CCN(Cc2nc3ccccc3[nH]2)CC1 | cell-free assay | competition with immobilised ligand | 1 µM | 100 |
| O=C(c1ccc(Nc2nccc(-c3cc4ccccc4s3)n2)cc1)N1CCC(N2CCCC2)CC1 | binding | competition with immobilised ligand | 1 µM | 0.6 |
| C[C@@H]1CCN(c2nccc(-c3cnn4ncccc34)n2)C1 | binding | – | 1 µM | 99 |
| FC(F)(F)c1ccc2c(c1)nc(-c1cccnc1)n2C1CC1 | cell-free assay | competition with immobilised ligand | 1 µM | 99 |
| O=C(NCCCN1CCOCC1)c1ccc(Nc2ncc(Cl)c(-c3ccc(Cl)s3)n2)cc1 | binding | competition with immobilised ligand | 1 µM | 53 |
| Nc1ncc2c(n1)-c1c([nH]c3ccc(C#CC4CC4)cc13)CCCC2 | binding | competition with immobilised ligand | 1 µM | 9.8 |
| Cc1cnn2ncc(-c3ccnc(N(C)C)n3)c2c1 | binding | – | 1 µM | 87 |
| COc1ccc2c(c1)O[C@@H](c1ccc(OC)c(OC)c1)C[C@H]2NC(=O)C1(c2ccc3c(c2)OC(F)(F)O3)CC1 | cell-free assay | competition with immobilised ligand | 1 µM | 100 |
| c1cnn2ncc(-c3ccnc(N4CCC45COC5)n3)c2c1 | binding | – | 1 µM | 92 |
| CNC(=O)[C@@H]1CC[C@@H](n2c(-c3ccc4cnccc4c3)nc3ccc(C(=O)NCc4cccc(C(N)=O)c4)cc32)C1 | binding | competition with immobilised ligand | 1 µM | 14 |
| CO[C@H]1CC[C@H](CNc2ccc(S(=O)(=O)NC(=O)c3ccc(N4CCN(CC5=C(c6ccc(Cl)cc6)CC(C)(C)CC5)CC4)cc3Oc3cnc4[nH]ccc4c3)cc2[N+](=O)[O-])CC1 | cell-free assay | competition with immobilised ligand | 1 µM | 89 |
| O=C(c1ccc(Nc2ncc(Cl)c(-c3cc4ccccc4s3)n2)cc1)N1CCC(N2CCCC2)CC1 | binding | competition with immobilised ligand | 1 µM | 72 |
| CN(CCCC(F)(F)F)c1nccc(-c2cnn3ncccc23)n1 | binding | – | 1 µM | 45 |
| COc1cnc(Nc2cccc(S(N)(=O)=O)c2)nc1N1CCN(c2ccccc2)C(=O)C1 | binding | competition with immobilised ligand | 1 µM | 100 |
| CC(C)CC(=O)N1CCc2nc(-c3ccc(Br)cc3)nc(N(C)Cc3ccccc3)c2C1 | cell-free assay | competition with immobilised ligand | 0.1 µM | 91 |
| CN(C)c1nccc(-c2cnc3ncccn23)n1 | binding | – | 1 µM | 78 |
